9 compounds from ChEMBL document CHEMBL4706728, “Discovery of a Highly Selective and Potent TRPC3 Inhibitor with High Metabolic Stability and Low Toxicity” (ACS Med Chem Lett, 2021) can be followed below.

The source made the active and inactive calls. No cut-off for these calls is given here. Some results are limits rather than exact numbers.

The target in series [1] is T1, Short transient receptor potential channel 3 (Homo sapiens) (UniProt Q13507).
T1 sequence (whole entry): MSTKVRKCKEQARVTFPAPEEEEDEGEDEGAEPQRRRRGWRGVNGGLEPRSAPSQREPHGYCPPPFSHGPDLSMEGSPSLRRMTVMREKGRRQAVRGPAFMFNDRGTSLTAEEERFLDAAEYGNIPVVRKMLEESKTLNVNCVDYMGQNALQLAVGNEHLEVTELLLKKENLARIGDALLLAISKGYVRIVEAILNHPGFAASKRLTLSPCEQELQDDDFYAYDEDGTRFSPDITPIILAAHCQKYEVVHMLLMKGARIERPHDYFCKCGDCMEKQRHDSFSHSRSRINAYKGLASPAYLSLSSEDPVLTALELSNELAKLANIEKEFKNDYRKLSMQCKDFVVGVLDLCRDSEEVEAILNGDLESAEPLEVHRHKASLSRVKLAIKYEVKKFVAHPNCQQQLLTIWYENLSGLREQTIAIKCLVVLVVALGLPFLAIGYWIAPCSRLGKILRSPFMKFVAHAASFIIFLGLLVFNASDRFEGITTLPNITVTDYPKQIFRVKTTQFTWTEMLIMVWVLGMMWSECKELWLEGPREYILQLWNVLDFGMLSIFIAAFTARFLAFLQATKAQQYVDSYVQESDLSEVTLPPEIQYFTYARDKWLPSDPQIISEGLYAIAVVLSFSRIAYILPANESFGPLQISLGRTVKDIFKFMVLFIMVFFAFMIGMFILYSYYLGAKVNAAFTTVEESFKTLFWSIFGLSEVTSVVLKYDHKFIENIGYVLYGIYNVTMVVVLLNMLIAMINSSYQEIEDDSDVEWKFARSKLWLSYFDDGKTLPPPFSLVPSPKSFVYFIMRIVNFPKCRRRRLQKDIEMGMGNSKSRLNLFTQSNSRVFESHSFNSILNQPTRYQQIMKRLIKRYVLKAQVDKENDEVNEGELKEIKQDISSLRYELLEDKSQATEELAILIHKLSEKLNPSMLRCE
As to the kind of experiment: Inhibition of human TRPC3 expressed in HEK293 cells assessed as inhibition of GSK170-induced current at 10 uM in absence of extracellular calcium by whole cell patch-clamp method relative to control. The class given is cell-based. Put shortly:
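Human TRPC3 transiently expressed in HEK293 cells; whole-cell patch clamp with Ca2+-free solutions. Channel activated by GSK1702934A, then test compound at 10 μM perfused with the agonist. Inhibition expressed as percentage of the agonist-evoked current; mean ± SD, n cells per compound.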

In series [2] the target is T2, Short transient receptor potential channel 3 (Homo sapiens, UniProt Q13507).
T2 sequence (Q13507 whole entry): T1 sequence (whole entry)
Kind of series: Inhibition of human TRPC3 expressed in HEK293 cells assessed as inhibition of GSK170-induced current in absence of extracellular calcium by whole cell patch-clamp method. The series is classed as cell-based. Put shortly:
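Whole-cell patch clamp of hTRPC3 in transfected HEK293 cells, Ca2+-free solutions, currents activated by 1 μM GSK1702934A. Inhibitor at a range of concentrations perfused with agonist. Each concentration tested on independent cells and normalized to that cell's maximum current to avoid tachyphylaxis. Dose–response fitted for IC50; mean ± SD.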

Series [3] concerns the target T2, Short transient receptor potential channel 3. As to the kind of experiment: Inhibition of human TRPC3 expressed in HEK293 cells assessed as inhibition of GSK170-induced current in presence of 2 mM extracellular calcium by whole cell patch-clamp method. The series is classed as cell-based. Put shortly:
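hTRPC3 in HEK293 cells, whole-cell patch clamp with 2 mM extracellular Ca2+. Currents elicited by 1 μM GSK1702934A and challenged with a range of inhibitor concentrations by perfusion. Each concentration tested on separate cells and normalized to the cell's maximum amplitude. Dose–response curve built from the data; mean ± SD.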

Series [4] concerns the target T1, Short transient receptor potential channel 3 (Homo sapiens). Kind of series: Inhibition of human TRPC3 expressed in HEK293 cells assessed as inhibition of OAG-induced current at 0.001 to 10 uM by whole cell patch-clamp method. The note with it: dose 0.001-10 µM. The series is classed as cell-based. Put shortly: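 Whole-cell recordings of hTRPC3 expressed in HEK293 cells, channel activated by 1-oleoyl-2-acetyl-sn-glycerol (membrane-permeable diacylglycerol analogue) instead of GSK1702934A. Inhibitor at a range of concentrations co-perfused with agonist to build a dose–response profile.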

The target of another series is ORAI1/STIM1 (Homo sapiens, UniProt Q96D31+Q13586). As to the kind of experiment: Inhibition of STIM/Orai1 (unknown origin) expressed in HEK293 cells assessed as reduction in thapsigargin-induced Ca2+ influx at 10 uM in presence of Ca2+ by whole cell patch clamp method. The note with it: hek293, 10 µM. The class given is cell-based.
ORAI1/STIM1, sequence (Q96D31 whole entry): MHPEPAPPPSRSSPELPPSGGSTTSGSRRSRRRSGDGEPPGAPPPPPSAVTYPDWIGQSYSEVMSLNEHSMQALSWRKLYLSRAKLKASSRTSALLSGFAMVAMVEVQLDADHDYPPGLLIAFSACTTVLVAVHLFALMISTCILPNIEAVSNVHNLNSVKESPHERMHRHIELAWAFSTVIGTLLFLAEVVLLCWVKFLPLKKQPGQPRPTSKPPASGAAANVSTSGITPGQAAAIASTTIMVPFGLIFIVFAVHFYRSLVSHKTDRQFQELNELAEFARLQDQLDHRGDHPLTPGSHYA
ORAI1/STIM1, sequence (Q13586 whole entry): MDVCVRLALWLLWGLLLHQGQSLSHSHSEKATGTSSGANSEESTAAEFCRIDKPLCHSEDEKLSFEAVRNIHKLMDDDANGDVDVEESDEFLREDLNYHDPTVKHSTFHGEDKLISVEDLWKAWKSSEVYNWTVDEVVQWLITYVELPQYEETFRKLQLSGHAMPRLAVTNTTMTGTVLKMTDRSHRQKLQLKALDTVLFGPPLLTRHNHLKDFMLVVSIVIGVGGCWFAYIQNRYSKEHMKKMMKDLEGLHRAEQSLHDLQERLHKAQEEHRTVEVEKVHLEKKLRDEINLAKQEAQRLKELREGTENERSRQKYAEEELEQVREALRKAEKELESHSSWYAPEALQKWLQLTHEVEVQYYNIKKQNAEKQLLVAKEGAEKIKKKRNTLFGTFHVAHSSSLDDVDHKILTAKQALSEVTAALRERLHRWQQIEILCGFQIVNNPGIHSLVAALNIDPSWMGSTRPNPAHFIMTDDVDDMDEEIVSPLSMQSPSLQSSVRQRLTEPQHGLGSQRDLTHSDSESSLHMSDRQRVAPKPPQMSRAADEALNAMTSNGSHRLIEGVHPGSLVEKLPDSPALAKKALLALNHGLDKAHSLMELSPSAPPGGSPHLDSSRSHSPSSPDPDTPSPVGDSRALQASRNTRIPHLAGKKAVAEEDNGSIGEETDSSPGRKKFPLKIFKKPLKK
Series [5] can be described thus: Metabolic stability in human liver microsomes assessed as half life at […] measured up to 240 mins in presence of NADPH regeneration system by LC-MS analysis. The series is classed as ADME, Microsome.
The nature of series [6]: Metabolic stability in mouse liver microsomes assessed as half life at […] measured up to 240 mins in presence of NADPH regeneration system by LC-MS analysis. The class given is ADME, Microsome.
The nature of series [7]: Metabolic stability in rat liver microsomes assessed as half life at […] measured up to 240 mins in presence of NADPH regeneration system by LC-MS analysis. The class given is ADME, Microsome.
Series [8] in a line: Toxicity in NSG/ICR mouse assessed as body weight loss at 200 mg/kg, ip administered once daily for 5 days. The note with it: in vivo, 120 h, dose 200 mg/kg/day, time 5 day. The series is classed as organism-based. Put shortly: (§1)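 Mice (n = 5 per group) dosed at 200 mg/kg by intraperitoneal injection once daily for 5 consecutive days. Survival monitored. Body weight expressed as mean percent change ± SD relative to weight at the start of treatment (day 0), with 15% weight loss as the reference line.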

The next series deals with Hippocampal neurone. As to the kind of experiment: Neuroprotective activity in Sprague-Dawley rat primary hippocampal neurons assessed as reduction in Abeta-induced dendrites damage at 0.25 to 1 uM incubated for 16 hrs by MAP2 staining based assay. The series is classed as functional, tissue-based. The note with it: dose 0.25-1 µM. In short, it runs like this: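 Primary hippocampal neurons from E17 rat embryos, used at 14 DIV. Treated for 16 h with naturally secreted Aβ-containing 7PA2 conditioned medium (CHO medium as control), alone or with test compound at several concentrations. Neurons then immunostained for MAP2 with DAPI, and dendritic length quantified.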

For series [9], the target named is T3, Short transient receptor potential channel 3 (Mus musculus, UniProt Q9QZC1).
T3 sequence (Q9QZC1 whole entry): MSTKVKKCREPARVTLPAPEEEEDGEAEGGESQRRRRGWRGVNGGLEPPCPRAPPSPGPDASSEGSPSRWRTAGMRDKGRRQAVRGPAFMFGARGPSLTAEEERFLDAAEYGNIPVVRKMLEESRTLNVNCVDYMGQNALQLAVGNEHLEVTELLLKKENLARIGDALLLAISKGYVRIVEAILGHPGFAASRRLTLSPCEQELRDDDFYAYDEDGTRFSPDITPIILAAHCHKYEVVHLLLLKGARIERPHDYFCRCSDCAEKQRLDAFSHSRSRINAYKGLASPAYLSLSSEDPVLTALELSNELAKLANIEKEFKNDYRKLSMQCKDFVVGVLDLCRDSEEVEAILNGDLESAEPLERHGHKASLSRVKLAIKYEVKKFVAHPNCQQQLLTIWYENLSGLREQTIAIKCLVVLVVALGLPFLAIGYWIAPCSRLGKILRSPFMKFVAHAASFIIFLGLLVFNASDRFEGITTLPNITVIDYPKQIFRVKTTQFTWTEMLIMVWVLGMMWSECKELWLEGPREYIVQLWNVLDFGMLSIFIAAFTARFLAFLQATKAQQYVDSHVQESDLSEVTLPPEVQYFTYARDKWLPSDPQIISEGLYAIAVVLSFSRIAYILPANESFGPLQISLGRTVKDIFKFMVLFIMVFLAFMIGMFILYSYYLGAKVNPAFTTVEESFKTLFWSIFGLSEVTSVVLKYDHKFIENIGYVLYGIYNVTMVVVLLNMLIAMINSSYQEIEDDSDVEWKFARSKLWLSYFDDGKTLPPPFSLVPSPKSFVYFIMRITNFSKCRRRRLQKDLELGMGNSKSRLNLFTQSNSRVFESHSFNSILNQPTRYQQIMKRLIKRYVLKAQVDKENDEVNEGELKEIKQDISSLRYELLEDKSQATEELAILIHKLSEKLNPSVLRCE
As to the kind of experiment: Inhibition of mouse TRPC3 expressed in HEK293 cells assessed as inhibition of Ca2+ influx by whole cell patch-clamp method. The class given is cell-based.

Series [10] in a line: Toxicity in NSG/ICR mouse assessed as survival at 200 mg/kg, ip administered once daily for 5 days. The class given is organism-based. Conditions: NSG/ICR, in vivo, dose 200 mg/kg/day, time 5 day. Put shortly: as §1
Series [11] is described as follows: Toxicity in NSG/ICR mouse assessed as mortality at 200 mg/kg, ip administered once daily for 5 days measured within 48 hrs. The note with it: in vivo, dose 200 mg/kg/day. The series is classed as organism-based. In short, it runs like this: as §1

In the case of `CCNC(=O)c1cnn(-c2ccc(-n3ccc(Cl)cc3=O)cc2)c1C(F)(F)F`, the inhibition in [1] worked out at 84%.
With `CCOC(=O)c1cnn(-c2ccc(-n3cc(Cl)ccc3=O)cc2)c1C(F)(F)F`, the inhibition entry in series [1] was “inactive”.
`CCOC(=O)c1cnn(-c2ccc(NC(=O)C(Cl)=C(Cl)Cl)cc2)c1C(F)(F)F`: in series [1], the inhibition is 91%. Also, the IC50 in [2] stood at 530 nM; in series [3], 470 nM; in series [9], 700 nM. Moreover, the inhibition entry in series [4] is “Active”. Also, the “inhibition (INH)” value at ORAI1/STIM1 is reported as “Active”. For the same compound, the half-life in series [5], in series [6] and in series [7] was below 15 min each time. The Activity in [8] amounted to 15%. The outcome in the series with Hippocampal neurone was Active. Further, the survival at 120 h in [10] came out at 80%.
On to `CCNC(=O)c1cnn(-c2ccc(NC(=O)C(Cl)=C(Cl)Cl)cc2)c1C(F)(F)F`, for which, in [11], the mortality at 48 h came to 100%.
Consider `CCNC(=O)c1cnn(-c2ccc(-n3ccc(Cl)c(F)c3=O)cc2)c1C(F)(F)F`, for which the inhibition entry in series [1] was “inactive”.
As to `CCOC(=O)c1cnn(-c2ccc(-n3ccccc3=O)cc2)c1C(F)(F)F`, the inhibition result in series [1] was “inactive”.
Take `CCNS(=O)(=O)c1cnn(-c2ccc(-n3ccc(Cl)c(Cl)c3=O)cc2)c1C(F)(F)F`: in series [1], the inhibition result is “inactive”.
Take `CCOC(=O)c1cnn(-c2ccc(-n3ccc(Cl)cc3=O)cc2)c1C(F)(F)F`: in [1], the inhibition stood at 71%.
As for `CCOC(=O)c1cnn(-c2ccc(-n3cc(Cl)cc(Cl)c3=O)cc2)c1C(F)(F)F`, in series [1], the inhibition result was “inactive”.
